# NALP1 inh = NALP1 inhibition | S. cerevisiae NALP1/ASC/caspase-1 growth, X-gal OD620, 72 h | inhibition, % at 10 µM | 0.61% of 280,000 active; in the data active means inhibition mostly above about 24%, no sharp cut-off; inactive means mostly below about 32%
# Pemphigus Ab inh = inhibitors of pemphigus antibody binding to human desmoglein-3; P32926; DSG3-coupled beads, scFv-anti-DSG3-GFP binding, flow cytometry; hits give low values; binding (percent of control), % at 10 µM; 0.48% of 310,000 active; AID 588358;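 active means binding more than 3 SD below its plate's average and above zero; inconclusive means below that plate limit but binding exactly zero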;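 further: hits lower antibody fragment binding to DSG3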
# Target sequence (P32926 whole entry, looked up, the tested form may be a part): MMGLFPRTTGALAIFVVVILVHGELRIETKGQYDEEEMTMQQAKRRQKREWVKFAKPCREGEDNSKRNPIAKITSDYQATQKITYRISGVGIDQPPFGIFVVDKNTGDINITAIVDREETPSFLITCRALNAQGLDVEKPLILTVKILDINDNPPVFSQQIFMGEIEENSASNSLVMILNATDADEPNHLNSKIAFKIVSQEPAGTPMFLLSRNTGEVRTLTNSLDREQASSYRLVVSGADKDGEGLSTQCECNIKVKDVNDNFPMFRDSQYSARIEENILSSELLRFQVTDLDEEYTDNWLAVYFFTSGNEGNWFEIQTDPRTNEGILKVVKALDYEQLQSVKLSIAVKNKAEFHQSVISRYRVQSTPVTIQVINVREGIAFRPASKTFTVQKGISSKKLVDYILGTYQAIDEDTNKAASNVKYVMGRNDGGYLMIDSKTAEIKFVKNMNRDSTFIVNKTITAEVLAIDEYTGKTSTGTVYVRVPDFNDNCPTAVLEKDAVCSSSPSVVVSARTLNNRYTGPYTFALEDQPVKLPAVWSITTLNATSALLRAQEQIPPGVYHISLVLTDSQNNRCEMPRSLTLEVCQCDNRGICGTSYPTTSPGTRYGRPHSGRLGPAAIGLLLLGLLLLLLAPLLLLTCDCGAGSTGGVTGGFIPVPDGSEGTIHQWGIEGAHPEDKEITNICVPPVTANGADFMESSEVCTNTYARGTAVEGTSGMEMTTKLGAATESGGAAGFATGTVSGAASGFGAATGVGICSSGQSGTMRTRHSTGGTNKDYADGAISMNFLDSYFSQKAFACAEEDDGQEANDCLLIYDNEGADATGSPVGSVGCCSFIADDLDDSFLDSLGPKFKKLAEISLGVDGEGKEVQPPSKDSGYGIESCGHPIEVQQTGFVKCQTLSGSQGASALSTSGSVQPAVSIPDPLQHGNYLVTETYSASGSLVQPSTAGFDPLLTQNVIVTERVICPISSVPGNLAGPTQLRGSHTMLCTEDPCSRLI
# PolyA inhibitor = inhibitors of polyadenylation in S. cerevisiae; 0.02% of 300,000 active; S. cerevisiae SKY197-pL101 polyadenylation reporter, beta-gal luminescence; efflux-impaired pdr1/pdr3 knockout yeast; score 100 = 6 SD above DMSO; activity score, % at 12 µM;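 active means lowest replicate activity score at least 50, where 100 means six control SD above control mean; inconclusive means lowest score under 50 but half or more replicates reach 50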;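 further: yeast exposed to compound for 9 h at 30 °C; higher score means more reporter readthrough which indicates perturbed polyadenylation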
# ALR inh = blocks human ALR sulfhydryl oxidase activity; P55789; purified ALR, DTT oxidation, H2O2 HRP-luminol luminescence; inhibition, % (no concentration beside the values); 3.8% of 290,000 active;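 active means mean replicate inhibition above about 79%, with every replicate also reaching it, limit read from the data; inconclusive means only one of the two criteria met; inactive means mean below limit and not every replicate reaching it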
# NALP3 yeast inh = blocks the NALP3 inflammasome reconstituted in yeast; Yeast reconstituted NLRP3/ASC/caspase-1, beta-gal luminescence, 24 h; inhibition, % at 10 µM; 0.39% of 330,000 active; AID 2825;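 active means inhibition of 50% or more; inactive means inhibition below 50%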;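 further: plate controls were induced DMSO wells for no effect and uninduced yeast grown without galactose for full effect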
# Arrestin-AP2 inh = inhibitors of human beta-arrestin and AP2 interaction. AID 504490. FITC-arrestin peptide / GST-AP2 beads, flow cytometry; AP2 beta2 appendage carries R879A mutation. 0.31% of 340,000 active. inhibition, % at 10 µM;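 active means inhibition above a set limit, near 3 SD of compounds lacking own fluorescence, cut at about 54% in these data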;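 further: plate controls were DMSO wells for no effect and 5 µM unlabelled arrestin peptide for full effect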
#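 System: GST-AP2 R879A glutathione beads. Medium: PBS with 0.05% Tween 20 and 0.1% BSA. Also added: FITC-arrestin peptide, 50 nM. Incubation: 12 min plus 1 h, RT. Measured by: high-throughput flow cytometry of beads, ex 488, em 535 nm. Evaluation: percent drop in bead-associated FITC signal.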
# An asterisk follows results filed as active; ? = inconclusive; / = no result given. Hits are enriched below; roughly 4.6% of the tested compounds scored in any of these assays.
SMILES,NALP1 inh,Pemphigus Ab inh,PolyA inhibitor,ALR inh,NALP3 yeast inh,Arrestin-AP2 inh
Cc1ccc(NCc2nnc(SCC(N)=O)n2CC2CCCO2)c(C)c1 (configuration not stated),-91,/,10,89*,-4,-7
CC(C)n1c(NCc2cc(Cl)ccc2O)nc2ccccc21,2,100,-11,68,35,6
COc1cccc(NC(=O)CSc2nn3c(=O)c(C)nnc3s2)c1,-13,117,11,99*,1,5
O=c1c2sccc2nc(SCc2cc(=O)n3cc(Cl)ccc3n2)n1Cc1ccccn1,13,101,-5,88*,10,-1
O=C(CSCc1ccc(Cl)cc1)Nc1ccc(Br)cc1C(=O)O,8,92,7,96*,0,-6
S=C(NC1CCCC1)N1CCN(c2cccc(Cl)c2)CC1,13,84,-14,-2,46,20
CC(=O)c1ccc(S(=O)(=O)N2CCN(c3ccnc4cc(Cl)ccc34)CC2)cc1,/,96,/,/,/,/
O=C(O)CCc1ccc(-c2cccs2)n1CCc1ccccc1,11,103,-28,99*,-19,11
COc1ccccc1CN(C)C(=O)C1COc2ccccc2O1 (configuration not stated),8,/,5,100*,27,-11
CN(C)c1ccc(CNC(=O)C2CCN(S(=O)(=O)c3ccc4c(c3)CCC(=O)N4)CC2)cc1,-10,109,-14,91*,11,-1
O=C(CCn1c(=O)oc2ccccc21)N1CCN(c2ccc(F)cc2)CC1,/,101,8,97*,12,16
CCOC(=O)COc1cc2c(C(=O)OCC)c(C)oc2cc1Br,-7,93,-1,97*,-14,1
C=CCn1c(N)c(C(=O)N2CCN(C)CC2)sc1=S,21,130,-4,99*,5,-2
COc1ccc(NC(=O)CN2c3cccc4cccc(c34)S2(=O)=O)cc1OC,/,102,/,/,/,/
COc1ccccc1CCC(=O)NC1CCCN(c2ccc(C(F)(F)F)cn2)C1 (configuration not stated),27,98,11,-18,1,4
CCCC(=O)Nc1cc(S(=O)(=O)N(CC)CC)ccc1Cl,17,100,-21,98*,13,-5
COc1ccc(C(=O)Nc2ccc3oc(-c4cccc(F)c4)nc3c2)cc1OC,-3,52*,-9,-11,7,1
C=CCOc1c(Br)cc(/C=N/Nc2ccc(C(=O)O)cc2)cc1OCC,16,100,-10,97*,22,11
Cc1oc(-c2cccc(Cl)c2)nc1CS(=O)(=O)CC(=O)NCc1ccco1,22,101,-7,-12,7,-17
O=C(Nc1ccc(F)c([N+](=O)[O-])c1)c1ccc2c(c1)OCCO2,4,106,-3,-17,16,-1
CCOC(=O)SC1=N/C(=C\c2ccc(N(C)C)cc2)C(=O)S1,28,98,-1,84*,3,8
O=C(N/N=C/c1ccncc1)c1sc2ccccc2c1Cl,1,-1.9*,16,2,35,-6
Cc1cccc(C)c1OCc1nnc(SCC(=O)Nc2nccs2)n1-c1ccccc1,/,34*,-15,-3,8,21
O=C(NNc1cccc(Cl)c1)c1cccnc1Cl,23,103,6,98*,9,3
COc1cc(NS(=O)(=O)c2ccc(NC(=S)NC(=O)C3CCCC3)cc2)nc(OC)n1,10,95,-20,13,7,-6
SMILES,NALP1 inh,Pemphigus Ab inh,PolyA inhibitor,ALR inh,NALP3 yeast inh,Arrestin-AP2 inh
C/C(=N\NC(=O)C(c1ccccc1)c1ccccc1)c1ccccn1,11,104,-36,/,12,9
Cn1cnc([N+](=O)[O-])c1S(=O)(=O)c1cccc(Cl)c1,66*,109,-4,42,-28,8
O=C(O)c1cc(NCc2ccccc2)ccc1N1CCOCC1,0,101,-12,49,5,7
C[C@@H]1CN([C@@H](C)CO)C(=O)CCCn2nncc2CO[C@H]1CN(C)C(=O)Nc1cccc(Oc2ccccn2)c1,/,102,/,/,/,/
Cn1c(C(=O)N2CCCC(C(=O)NCCN3CCOCC3)C2)cc2sccc21 (configuration not stated),30*,105,-2,-2,15,6
O=S1(=O)NC(=NC2CCCCCC2)c2ccccc21,28,96,5,89*,9,3
Cc1ccc(C)c(NCc2n[nH]c(=S)n2-c2ccccc2)c1,-20,99,-8,86*,27,24
COc1ccc(S(=O)(=O)N2CCCCCC2)cc1NC(=O)c1ccccc1,2,115,-4,-11,-2,6
CCN(CCCNc1cc2c(c(N)c1S(=O)(=O)O)C(=O)c1ccccc1C2=O)c1ccccc1,/,108,/,/,/,/
COc1ccccc1N1CCN(C(=O)CCS(=O)(=O)c2ccc3c(c2)oc(=O)n3C)CC1,3,/,-3,88*,8,1
COc1cc(Cn2c(-c3ccc(O)c(OC)c3)nc3ccccc32)ccc1O,/,106,16,99*,18,19
Oc1ccc(-c2csc(Nc3ccccn3)n2)c(O)c1,3,118,-16,93*,9,36
Cc1ccc(-c2ccc(C)c(N)c2C)c(C)c1N,7,104,19,83*,21,3
Cc1ccc(C(=O)N/N=C\c2ccc(-c3ccc(Cl)cc3)o2)cn1,0,92*,3,0,25,-12
O=C(CCC(=O)c1ccccc1)Nc1ccccc1,/,80*,-4,-4,26,32
CCN(Cc1ccccc1)S(=O)(=O)c1ccc(C(=O)N(CCCN(C)C)c2nc3c(C)c(C)ccc3s2)cc1,/,113,12,-11,19,-13
CCOC(=O)N1CCN(C(=O)CSCc2ccccc2C)CC1,6,?,4,4,5,4
O=C(Nc1nc2c(s1)COc1ccccc1-2)c1cccs1,4,95,-5,96*,32,18
O=C1CSC(c2cccc([N+](=O)[O-])c2)N1c1ccccc1 (configuration not stated),1,99,1,98*,3,45
Cc1nc2ccccc2c2ncccc12,25,121,0,0,3,-3
Cc1c(O)c(CN2CCCC2)cc2c1oc(=O)c1ccccc12,-6,102,5,85*,1,-4
CCN(CCCNC(=O)C1CCC(=O)N1C1CCCC1)c1cccc(C)c1 (configuration not stated),14,109,-14,/,1,0
COc1ccc(NC(=O)COC(=O)CCc2nc3ccccc3c(=O)[nH]2)c(OC)c1,/,102,/,3,14,-3
Cc1ccc(/C=N/n2c(C3CCCCC3)n[nH]c2=S)cc1,-3,104,-43,2,30,9
CCc1ccc(NC(=O)CSc2nc3ccccc3nc2N2CCCC2)cc1,7,94,10,88*,6,14

# Screens as filed in PubChem.
